Measurements taken from ChEMBL document CHEMBL1122774, “Tri- and tetrapeptide analogues of kinins as potential renal vasodilators” (J Med Chem, 1984).
Square brackets hold non-standard residues; d marks the D form. Peptide text beside a SMILES is read from it. * marks the point of attachment. ξ: configuration not given here. Hydrocinnamoyl = O=C(CCc1ccccc1)*; ξαMeF = CC(N)(Cc1ccccc1)C(=O)O; PhAc = O=C(Cc1ccccc1)*; Bz = O=C(c1ccccc1)*

Legend:
[1] = system: Canis familiaris; test: Renal vasodilator activity in anesthetized dogs and percent change in heart rate (HR) was determined at 3 ug/kg min; assay type: functional, Canis lupus familiaris
In short: (§1)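 Primary screen in anesthetized dogs (7-17 kg). Drug infused separately at 3, 30 and 300 µg/(kg min), each infusion lasting 5 min, at about 15-min intervals. Read-outs are renal blood flow, mean arterial blood pressure, heart rate, and RVR (MABP / mean RBF), as percent change. Significance thresholds are defined per number of dogs; n = 1-3 dogs.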

[2] = system: Canis familiaris; test: Renal vasodilator activity in anesthetized dogs and percent change in heart rate (HR) was determined at 30 ug/kg min; assay type: functional, Canis lupus familiaris; in short: as §1
[3] = system: Canis familiaris; test: Renal vasodilator activity in anesthetized dogs and percent change in heart rate (HR) was determined at 300 ug/kg min; assay type: functional, Canis lupus familiaris; in short: as §1
[4] = system: Canis familiaris; test: Renal vasodilator activity in anesthetized dogs and percent change in mean arterial blood pressure (MABP) was determined at 3 ug/kg min; assay type: functional, Canis lupus familiaris; in short: as §1
[5] = system: Canis familiaris; test: Renal vasodilator activity in anesthetized dogs and percent change in mean arterial blood pressure (MABP) was determined at 30 ug/kg min; assay type: functional, Canis lupus familiaris; in short: as §1
[6] = system: Canis familiaris; test: Renal vasodilator activity in anesthetized dogs and percent change in mean arterial blood pressure (MABP) was determined at 300 ug/kg min; assay type: functional, Canis lupus familiaris; in short: as §1
[7] = system: Canis familiaris; test: Renal vasodilator activity in anesthetized dogs and percent change in renal blood flow (RBF) was determined at 3 ug/kg min; assay type: functional, Canis lupus familiaris, Kidney; in short: as §1
[8] = system: Canis familiaris; test: Renal vasodilator activity in anesthetized dogs and percent change in renal blood flow (RBF) was determined at 30 ug/kg min; assay type: functional, Canis lupus familiaris, Kidney; in short: as §1
[9] = system: Canis familiaris; test: Renal vasodilator activity in anesthetized dogs and percent change in renal blood flow (RBF) was determined at 300 ug/kg min; assay type: functional, Canis lupus familiaris, Kidney; in short: as §1
[10] = system: Canis familiaris; test: Renal vasodilator activity in anesthetized dogs and percent change in renal vascular resistance (RVR) was determined at 3 ug/kg min; assay type: functional, Canis lupus familiaris; in short: as §1
[11] = system: Canis familiaris; test: Renal vasodilator activity in anesthetized dogs and percent change in renal vascular resistance (RVR) was determined at 300 ug/kg min; assay type: functional, Canis lupus familiaris; in short: as §1
[12] = system: Canis familiaris; test: Renal vasodilator activity in anesthetized dogs and percent change in renal vascular resistance (RVR) was determined at 30 ug/kg min; assay type: functional, Canis lupus familiaris; in short: as §1
[13] = system: Canis familiaris; test: In vivo percent change in renal blood flow at 30 ug/Kg/min.; assay type: functional, Canis lupus familiaris, Kidney; in short: as §1
[14] = system: Canis familiaris; test: Renal vasodilator activity in anesthetized dogs and percent change in renal vascular resistance (RVR) was determined at 30 ug/Kg/min; assay type: functional, Canis lupus familiaris; in short: as §1
[15] = system: Canis familiaris; test: In vivo percent change in canine heart rate at 3 ug/Kg/min.; assay type: functional, Canis lupus familiaris; in short: as §1
[16] = system: Canis familiaris; test: In vivo percent change in canine heart rate at 30 ug/Kg/min.; assay type: functional, Canis lupus familiaris; in short: as §1
[17] = system: Canis familiaris; test: In vivo percent change in canine heart rate at 300 ug/Kg/min.; assay type: functional, Canis lupus familiaris; in short: as §1
[18] = system: Canis familiaris; test: In vivo percent change in canine mean arterial blood pressure (MABP) at 3 ug/Kg/min.; assay type: functional, Canis lupus familiaris; in short: as §1
[19] = system: Canis familiaris; test: In vivo percent change in canine mean arterial blood pressure (MABP) at 30 ug/Kg/min.; assay type: functional, Canis lupus familiaris; in short: as §1
[20] = system: Canis familiaris; test: In vivo percent change in canine mean arterial blood pressure (MABP) at 300 ug/Kg/min.; assay type: functional, Canis lupus familiaris; in short: as §1
[21] = system: Canis familiaris; test: In vivo percent change in canine renal blood flow (RBF) at 3 ug/Kg/min.; assay type: functional, Canis lupus familiaris, Kidney; in short: as §1
[22] = system: Canis familiaris; test: In vivo percent change in canine renal blood flow (RBF) at 300 ug/Kg/min.; assay type: functional, Canis lupus familiaris, Kidney; in short: as §1
[23] = system: Canis familiaris; test: In vivo percent change in canine renal vascular resistance (RVR) at 3 ug/Kg/min.; assay type: functional, Canis lupus familiaris; in short: as §1
[24] = system: Canis familiaris; test: In vivo percent change in canine renal vascular resistance (RVR) at 300 ug/Kg/min.; assay type: functional, Canis lupus familiaris; in short: as §1

Compound	Change [1] [%]	Change [2] [%]	Change [3] [%]	Change [4] [%]	Change [5] [%]	Change [6] [%]	Change [7] [%]	Change [8] [%]	Change [9] [%]	Change [10] [%]	Change [11] [%]	Change [12] [%]	also measured
N=C(N)NCCC[C@H](NC(=O)[C@H](Cc1ccccc1)NC(=O)[C@@H]1CCCN1C(=O)c1ccccc1)C(=O)O (Bz-Pro-Phe-Arg-OH)	0	0	0	4	1	0	3	0	-10	2	11	0	
CC(Cc1ccccc1)(NC(=O)[C@@H]1CCCN1C(=O)CCc1ccccc1)C(=O)N[C@@H](CCCN=C(N)N)C(=O)O (stereo partly specified) (Hydrocinnamoyl-Pro-[ξαMeF]-Arg-OH)	8	1	-1	-2	-3	1	5	2	1	-7	0	-5	
CC(Cc1ccccc1)(NC(=O)[C@@H]1CCCN1C(=O)CCCc1ccccc1)C(=O)N[C@@H](CCCN=C(N)N)C(=O)O (stereo partly specified)	-3.6	0	-1	3	2.8	1	0	4.6	1	3	0	-1.8	
CC(Cc1ccccc1)(NC(=O)[C@@H]1CCCN1C(=O)Cc1ccccc1)C(=O)N[C@@H](CCCN=C(N)N)C(=O)O (stereo partly specified) (PhAc-Pro-[ξαMeF]-Arg-OH)	9	-2	0	0	0	5	4	0	-2	-4	7	0	
N=C(N)NCCC[C@H](NC(=O)[C@@H]1Cc2ccccc2CN1C(=O)CCCc1ccc(O)cc1)C(=O)O													Change [13]: 2%; Change [14]: -1%; Change [15]: 1%; Change [16]: 0%; Change [17]: 0%; Change [18]: -1%; Change [19]: 1%; Change [20]: -2%; Change [21]: 7%; Change [22]: -12%; Change [23]: -6%; Change [24]: 11%
COc1ccc(CC(C)(NC(=O)[C@@H]2CCCN2C(=O)CCCc2ccc(O)cc2)C(=O)NCCCN)cc1OC.Cl (stereo partly specified)													Change [13]: 16.5%; Change [14]: -15.5%; Change [15]: 0.5%; Change [16]: -1%; Change [17]: 1.5%; Change [18]: 1.5%; Change [19]: -2%; Change [20]: -1.5%; Change [21]: 13.5%; Change [22]: 10.5%; Change [23]: -11%; Change [24]: -10%
N=C(N)NCCC[C@H](NC(=O)[C@H](Cc1ccccc1)NC(=O)[C@@H]1CCCN1C(=O)CCCc1ccccc1)C(=O)O	2	1.7	-1.7	1	0.3	-0.7	5.3	4	-1.7	-5.7	1	-3.7	
Cl.NCCCNC(=O)[C@@H]1Cc2ccccc2CN1C(=O)CCCc1ccc(O)cc1	1	-2	-1	-2	-1	-2	3	6	5	-6	-6	-6	
